Experiments:
Substance-K receptor = molecular target: T1, Substance-K receptor (Homo sapiens, UniProt P21452); experiment: In vitro inhibition of [125I]NKA binding to transfected Chinese hamster ovary cells (CHO cells) expressing recombinant human Tachykinin receptor 2; assay type: cell-based
T1 sequence (P21452 whole entry): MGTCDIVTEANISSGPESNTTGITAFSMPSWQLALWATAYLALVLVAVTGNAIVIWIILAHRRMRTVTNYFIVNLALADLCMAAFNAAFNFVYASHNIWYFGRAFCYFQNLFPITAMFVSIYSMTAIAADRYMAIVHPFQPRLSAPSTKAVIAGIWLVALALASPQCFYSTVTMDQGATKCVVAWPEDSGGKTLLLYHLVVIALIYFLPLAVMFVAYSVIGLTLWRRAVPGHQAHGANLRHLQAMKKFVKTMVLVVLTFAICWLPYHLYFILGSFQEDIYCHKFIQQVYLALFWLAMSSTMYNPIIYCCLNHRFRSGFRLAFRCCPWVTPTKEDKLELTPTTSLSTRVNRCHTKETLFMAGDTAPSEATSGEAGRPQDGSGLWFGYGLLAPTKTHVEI
Method in brief: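 Binding of 0.05 nM [125I]-NKA (2200 Ci/mmol) to 3×10^5 hNK2-transfected CHO cells in 20 mM HEPES pH 7.4 with 2 mM MnSO4 and 6 mM MgCl2, across a range of drug concentrations. Incubated 20 min at room temperature. Nonspecific binding taken with 50 nM NKA. Rapid filtration, 4 washes in ice-cold Tricine, filter radioactivity by scintillation counting, triplicates.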

Cavia porcellus [1] = experiment: In vivo inhibition against beta-Ala8-NKA-induced bronchoconstriction in guinea pig at 2 h; assay type: functional
Cavia porcellus [2] = experiment: In vivo inhibition against beta-Ala8-NKA-induced bronchoconstriction in guinea pig at 4 h; assay type: functional
Cavia porcellus [3] = experiment: In vivo inhibition against Sar9SP-induced bronchoconstriction in guinea pigs at 2 h; assay type: functional
Cavia porcellus [4] = experiment: In vivo inhibition against Sar9SP-induced bronchoconstriction in guinea pigs at 4 h; assay type: functional
Cavia porcellus [5] = experiment: In vivo inhibition against Sar9SP-induced bronchoconstriction in guinea pigs at 1 mg/kg for 12 h; assay type: functional

**Q.** `CN(C(=O)c1cc(C(F)(F)F)cc(C(F)(F)F)c1)[C@@H](/C=C/C(=O)N[C@H]1CCCCNC1=O)Cc1ccc(Cl)cc1` (mixture of isomers) was tested. Which IC50 (Substance-K receptor) did it give?
**A.** The IC50 was 120 nM.

**Q.** With `CN(C(=O)c1cc(C(F)(F)F)cc(C(F)(F)F)c1)C(/C=C/C(=O)NC1CCCCNC1=O)Cc1ccc(Cl)cc1` (mixture of isomers) as the compound, how does the IC50 (Substance-K receptor) read?
**A.** Its IC50 is 55 nM.

**Q.** With `CN(C(=O)c1cc(C(F)(F)F)cc(C(F)(F)F)c1)[C@H](/C=C/C(=O)N[C@@H]1CCCCNC1=O)Cc1ccc(Cl)cc1` as the compound, how does the IC50 (Substance-K receptor) read?
**A.** Its IC50 is 123 nM.

**Q.** With `CN(C(=O)c1cc(C(F)(F)F)cc(C(F)(F)F)c1)[C@@H](/C=C/C(=O)N[C@@H]1CCCCNC1=O)Cc1ccc(Cl)cc1` as the compound, how does the IC50 (Substance-K receptor) read?
**A.** The IC50 was 24 nM.

**Q.** What about the ED50 (Cavia porcellus [1]) of the same compound?
**A.** Its ED50 is 0.9 mg/kg.

**Q.** And the ED50 (Cavia porcellus [2])?
**A.** The ED50 was 0.73 mg/kg.

**Q.** And the ED50 (Cavia porcellus [3])?
**A.** The ED50 was 0.036 mg/kg.

**Q.** What about the ED50 (Cavia porcellus [4]) of the same compound?
**A.** Its ED50 is 0.03 mg/kg.

**Q.** And the inhibition in vivo at 1 mg/kg (Cavia porcellus [5])?
**A.** The inhibition in vivo at 1 mg/kg was 85%.

**Q.** Which IC50 (Substance-K receptor) does the source give for `CN(C(=O)c1cc(C(F)(F)F)cc(C(F)(F)F)c1)[C@H](/C=C/C(=O)N[C@H]1CCCCNC1=O)Cc1ccc(Cl)cc1` here?
**A.** The IC50 was 300 nM.
